# Screening data deposited in PubChem BioAssay by several laboratories.
# Hits are enriched below; roughly 1.6% of the tested compounds scored in any of these assays.
# MsrA act = bovine methionine sulfoxide reductase A activation; purified bovine MsrA, absorbance read-out; activation, % at 10.6 µM; 360,000 compounds, 0.3% hits; in the data active means activation above about 7.5%
# MT1-MMP act inh = blocks activation of human MT1-MMP; P50281; HT1080 RFP-PRO-GFP cells, GFP/RFP ratio fluorescence, overnight; percent of plate control window, DMSO zero; GFP/RFP ratio change, % at 20 µM; 360,000 compounds, 0.061% hits; AID 651647;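 active means GFP/RFP ratio change of at least 30% with cell ATP level not reduced by more than half and red fluorescence within 50% of control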
#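 Assay system – RFP-PRO-GFP reporter HT1080 cells · Compound dosing – single dose of 20 µM compound, 1% DMSO final · Incubation – overnight compound exposure at 37 °C · Measure – GFP/RFP fluorescence ratio · Benchmarks – DMSO wells and RFP-L50D-GFP cells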
# SKN-1 inh = blocks SKN-1 activity in C. elegans; C. elegans VP596 Pgst-4::GFP/RFP ratio, acrylamide-induced, 24 h; inhibition, % at 21.8 µM; 360,000 compounds, 0.49% hits;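 active means interference check ratio from 0.5 to 1.5 plus GFP to RFP signal ratio inhibition reaching or exceeding a fixed threshold, cut at about 30% in these data, passing the limit was not always enough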
# MsrA inhibitor = inhibitors of bovine MsrA; inhibition, % at 15.5 µM; purified bovine MsrA, absorbance read-out; AID 651718; 360,000 compounds, 0.75% hits
# pCIP destab = compounds decreasing mouse p/CIP protein stability | F442A p/CIP-EGFP cells, EGFP fluorescence, 16 h | decrease of EGFP signal, % at 10 µM | 290,000 compounds, 0.01% hits | AID 1984;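 active means EGFP signal decrease of at least 30% at 10 µM or well 3 SD below plate mean, unless failing retest; inactive means the rest, including hits failing retest or dose response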
# MsrA conf = bovine MsrA inhibition, confirmed; AID 651822; inhibition, % at 15.5 µM; shares compounds with MsrA inhibitor; purified bovine MsrA, absorbance read-out; 2,300 compounds, 41% hits;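 further: coupled to thioredoxin reductase with NADPH and selenocystamine and DMSO as substrate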
# A number is an active result; . = inactive; / = no result given. Unless noted, no stated cut-off is given here; in the data, active means inhibition above about 4.5%; inactive means the rest.
SMILES,MsrA act,MT1-MMP act inh,SKN-1 inh,MsrA inhibitor,pCIP destab,MsrA conf
c1ccc(-c2nnsc2Sc2ccccn2)cc1,.,.,.,5.8,.,.
N#Cc1ccc(OCCCN2CCC(C(O)(c3ccccc3)c3ccccc3)CC2)cc1,/,/,/,.,/,/
COc1cccc(CNC(=O)[C@H]2CCCN2C(=O)[C@H]2CCCN2C(=O)N2CCCCC2)c1,/,/,/,.,/,/
N/C(=N\OC(=O)c1ccc(Cl)cc1Cl)c1ccc(Cl)cc1,.,/,.,.,.,/
Cc1cc(C(=O)N/N=C/c2c(C)n(C)c3ccccc23)n[nH]1,.,.,.,6.9,.,.
COC(=O)c1ccc(CC2(C)C(=O)Nc3ccc(OC(F)(F)F)cc32)o1 (stereo not drawn),.,.,.,.,/,/
COc1ccccc1Cc1c(-c2cccc(Cl)c2)nc2c3ccccc3ccn12,/,/,/,.,/,/
C=CCN=C1NC(c2ccccc2)C(C(=O)OC)=C(C)N1C (stereo not drawn),/,/,/,.,/,/
CC(C)(C)S(=O)N1C[C@@H]2CC(=O)C(c3ccccc3)=C2[C@H]1CCO (stereo partly drawn),/,/,/,.,/,/
CC1Cc2nc(SCC(=O)Nc3ccc4c(c3)OCO4)n(Cc3ccccc3)c(=O)c2S1 (stereo not drawn),.,.,.,.,.,/
CCc1c(-c2ccc(Br)cc2)ncn1CCc1ccccc1OC,/,/,/,.,/,/
COc1ccccc1C1Nc2ccccc2NC2=C1C(=O)CC(C)(C)C2 (stereo not drawn),.,.,.,5.4,.,.
Cc1[nH]c2ccccc2c1C(=O)C(=O)NCCCn1ccnc1,.,.,.,4.9,.,.
COc1ccc(/C=N/NC(=O)c2cc(=O)[nH]c3ccccc23)cc1OC,.,.,.,4.7,.,.
Cc1ccc2nc(-c3ccc(CN4CCC5(CC4)CNc4ccccc45)cc3)c(-c3ccccc3)nc2c1,/,/,/,.,/,/
FC(F)(F)c1ccccc1Cc1c(-c2ccco2)nc2c3ccccc3ccn12,/,/,/,.,/,/
COC(=O)c1[nH]c2cc(OC)c(OC)cc2c1NC(=O)Oc1ccccc1,.,.,.,5.0,.,.
Cc1cc(O)c(C(C)C)cc1N=Cc1ccc(N(C)C)cc1,.,.,.,4.9,/,.
Cn1cnc([N+](=O)[O-])c1S(=O)(=O)Oc1ccccc1,.,.,.,17,/,12
COc1cccc(/C=N/n2c(CO)nc3ccccc32)c1OC,.,.,.,10.3,.,13.0
CCC(C)N(Cc1ccc(OC)cc1OC)S(=O)(=O)c1cc(Br)ccc1Br (stereo not drawn),/,/,/,.,/,/
COc1ccc(/C=N/NC2=NS(=O)(=O)c3ccccc32)cc1OC,.,.,.,4.8,.,.
COc1cccc(NC(=O)C2(C)CCN2C(=O)Cc2ccc(-c3ccccc3)cc2)c1 (stereo not drawn),.,.,.,.,/,/
CC1(C)Cc2c(sc(NC(=O)c3ccco3)c2C(=O)O)CO1,.,.,.,4.7,.,.
Nc1nc2c(ncn2[C@@H]2O[C@H](C(=O)N[C@H](Cc3ccccc3)C(=O)NCCCc3ccccc3)[C@@H](O)[C@H]2O)c(=O)[nH]1,/,/,/,.,/,/
SMILES,MsrA act,MT1-MMP act inh,SKN-1 inh,MsrA inhibitor,pCIP destab,MsrA conf
CC(=O)c1ccc(N2CCN(S(=O)(=O)c3cccc4nsnc34)CC2)cc1,.,.,.,4.7,.,.
CCC(=O)OCCNc1cc(Sc2nc3ccccc3[nH]2)c2nonc2c1[N+](=O)[O-],.,.,.,5.0,.,.
NC(=O)c1ncn([C@@H]2O[C@H](C(=O)N[C@H](Cc3ccccc3)C(=O)O)[C@@H](O)[C@H]2O)n1,/,/,/,.,/,/
O=C(c1ccccc1)c1ccc(O)cc1O,.,.,.,5.6,.,.
COc1nccnc1NS(=O)(=O)c1ccc(N/C=C2\CCCCC2=O)cc1,.,.,.,5.3,.,4.6
COCc1cc(C)nc(N/N=C/c2ccc(-c3cc(C(=O)O)ccc3Cl)o2)c1C#N,/,/,/,5.3,.,.
COC(=O)[C@]12C[C@H](CC(=O)NCc3cccc(C(F)(F)F)c3)C(=O)N(Cc3ccccc3)C1=C[C@H](C1CCCC1)O[C@@H]2C,/,/,/,.,/,/
C[C@@H]1COc2cc(NCCO)ccc2S(=O)(=O)N1,/,/,/,.,/,/
CC(C)(C)OC(=O)N1CCC2CCN(S(C)(=O)=O)CC21 (stereo not drawn),/,/,/,.,/,/
N#C/C(=N\Nc1ccccc1)C(=N)N1CCOCC1,.,.,.,5.1,.,.
Cc1[nH]c2ccccc2c1CC(=O)Nc1ccc(Nc2cccnc2)c(-c2ccc(Cl)c(Cl)c2)c1,/,/,/,.,/,/
COc1cc(/C=C/c2cc(C(F)(F)F)[nH]c(=O)n2)cc(OC)c1OC,.,.,.,5.6,.,.
